In PMC6588464 (Cell chemical biology, 2019):
pIC50, pKi: −log10 of the molar value.

How the values were obtained:
[1] = test system: CDK12/13; settings: ref Zhang et al., 2016; Gao et al., 2018; cited from earlier work
[2] = target: CDK7/Mat1/CycH (Homo sapiens, UniProt P50613); assay: Adapta Eu fixed time point in vitro kinase assay, Km ATP; format: biochemical
[3] = target: CDK2/CycA (Homo sapiens, UniProt P24941); assay: Z'LYTE kinase assay, Km ATP; format: biochemical; settings: read-out: IC50 CDK2
[4] = target: CDK9/CycT1 (Homo sapiens, UniProt P50750); assay: Adapta Eu kinase assay, Km ATP; format: biochemical; settings: read-out: IC50 CDK9
[5] = target: CDK7/CycH/Mat1 (Homo sapiens, UniProt P50613); assay: Covalent inhibition kinetics, peptide substrate mobility shift assay; format: biochemical
[6] = test system: CDK7-cyclin H-MAT1 trimeric complex; assay: Mass spectrometry analysis of covalent labeling of recombinant CAK complex; format: binding; settings: recombinant complex incubated 4 hours at 37 °C
Procedure, shortened: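 Recombinant CAK complex (CDK7/cyclin H/MNAT1) was incubated with test compound or DMSO for 4 h at 37 °C and resolved by SDS-PAGE, then analysed by nanoLC/MS. Two unlabeled, non-cysteine CDK7 peptides served for normalization. For CE-MS, treated complex was denatured (0.1% Rapigest final), reduced (10 mM DTT), alkylated (22.5 mM iodoacetamide) and trypsin-digested overnight at 37 °C.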

[7] = test system: CDK7 C312S; format: cell-based, Human
Procedure, shortened: (§1)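 HeLa cells stably expressing FLAG-tagged wild-type or C312S CDK7 were treated 6 h with compound or DMSO and lysed. Substrate was 1 μg RPB1 with 25 μM ATP plus 10 μCi 32P-ATP. Read-out was SDS-PAGE and phosphorimaging.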

[8] = target: CDK7 (Homo sapiens, UniProt P50613); assay: Radioactive in vitro kinase assay at 1 mM ATP; format: biochemical; settings: read-out: IC50 for CDK7; ATP concentration of 1mM
[9] = test system: CDK12; assay: Radioactive in vitro kinase assay at 1 mM ATP; format: biochemical; settings: ATP 1mM, at the concentrations tested
[10] = test system: CDK7-cyclin H; assay: Competitive bioTHZ1 pulldown in HAP1 cells; format: cell-based, human; settings: for time required for equivalent engagement of CDK7 (>50%): compared with 30 min for YKL-5-124
[11] = test system: CDK7; assay: KiNativ profiling in Jurkat cells; format: cell-based, human; settings: 1μM, 6 hours
Procedure, shortened: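 Jurkat cells were treated 6 h with 1μM compound or DMSO, then sonicated in 50 mM HEPES pH 7.5, 150 mM NaCl, 0.1% Triton X-100 with phosphatase inhibitors. Cleared lysate was labelled 10 min with 20 μM desthiobiotin-ATP acyl-nucleotide probe, denatured, alkylated and trypsin-digested for 1 h at 37°C. Probe-labelled peptides were captured on streptavidin and quantified by mass spectrometry as probe-binding block versus DMSO.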

[12] = test system: phospho-CDK1(T161); assay: Western blot of CDK1 T-loop phosphorylation in HAP1 cells; format: cell-based, human; settings: for effect on CDK1 T-loop phosphorylation: HAP1 WT, 24 hours, 125 nM to 2 μM YKL-5-124 or 2 μM YKL-5-167
Procedure, shortened: (§2)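 HAP1 WT and CDK7-C312S cells were treated 24 h across a concentration range, or with 2μM over a time course. Cells were lysed 30 min on ice in RIPA (50mM Tris-HCl, 150 mM NaCl, 1% NP-40, 0.5% deoxycholate, 0.1% SDS, pH 7.4) with protease/phosphatase inhibitors and nuclease. Blots were probed for phospho-T161 CDK1, phospho-T160 CDK2 and the total proteins, and detected with infrared-labelled secondaries.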

[13] = test system: PARP cleavage; assay: Western blot for PARP cleavage; format: cell-based, human; settings: HAP1, all conditions up to 2 μM and 48 hours
[14] = test system: HAP1 cells; assay: Cell cycle analysis; format: cell-based, human; settings: HAP1 WT, 72 hours
Procedure, shortened: (§3)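 HAP1 WT and CDK7-C312S clones were seeded at 500 cells/well and allowed to adhere 24 h, then given a compound dilution series. Cells were analysed at dosing and after 72 h: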

[15] = test system: HAP1 cells expressing CDK7-C312S; assay: Cell cycle analysis; format: cell-based, human; settings: 72 hours
Procedure, shortened: as §3

[16] = test system: HAP1 cells; assay: Growth rate inhibition; format: cell-based, human; settings: for GRmax: HAP1 wild-type, 72 hours
Procedure, shortened: (§4)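 HAP1 WT or CDK7-C312S cells were seeded at 500 cells/well, adhered 24 h, then treated with a dilution series for 72 h. Live cells were identified by a dead-cell stain and Hoechst nuclear segmentation and counted at dosing and at 72 h. Counts were normalised to same-plate DMSO controls to give growth rate inhibition (GR) values. Technical duplicates in biological triplicate.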

[17] = test system: CDK7-C312S expressing HAP1 cells; assay: Growth rate inhibition; format: cell-based, human; settings: for GRmax in CDK7-C312S cells: HAP1 CDK7-C312S, 72 hours
Procedure, shortened: as §4

[18] = test system: HAP1 cells; assay: LIVE/DEAD dye staining in HAP1 cells; format: cell-based, human; settings: HAP1 WT and CDK7-C312S, 72 hours
Procedure, shortened: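 HAP1 WT and CDK7-C312S cells were plated at 500 cells/well and allowed to adhere 24 h before a dilution series of test compound. Cells were analysed at time of dosing and after 72 h. After a 1 h EdU pulse they were stained with LIVE/DEAD Far Red (1:2000), then fixed with 3.7% formaldehyde for 30 min. Mean dye intensity within Hoechst nuclear masks classified cells as live or dead. Technical duplicates, biological triplicate.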

[19] = test system: Jurkat cells; assay: Proliferation assay, Cell Titer Glo; format: cell-based, human; settings: 72 h, highest concentrations
Procedure, shortened: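 Jurkat cells at 2 × 10^4 cells/mL were exposed 72 h to compound at final concentrations from 20μM to 600pM. Viability was read by CellTiter-Glo luminescence, and IC50 was fitted by nonlinear regression. Run in triplicate.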

[20] = test system: Pol II CTD S2/S5/S7 phosphorylation; assay: Western blot of RNA Pol II CTD phosphorylation in HAP1 and Jurkat cells; format: cell-based, human; settings: up to 2 uM, combination with 250nM THZ531
Procedure, shortened: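 HAP1 WT and CDK7-C312S cells were treated 24 h with compound at the indicated concentrations, alone or with 250nM CDK12/13 inhibitor co-treatment. Lysis was 30 min on ice in RIPA buffer (50mM Tris-HCl, 150 mM NaCl, 1% NP-40, 0.5% deoxycholate, 0.1% SDS, pH 7.4) with protease/phosphatase inhibitors and nuclease. Pol II CTD phospho-serine marks were immunoblotted and detected with infrared-labelled secondary antibodies (1:10,000).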

[21] = test system: WT HAP1 cells; assay: RNA sequencing, differential expression and Jaccard analysis in HAP1 WT cells; format: cell-based, human; settings: WT HAP1, 500nM, 24 hr, log2 fold change >1.5
Procedure, shortened: (§5)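 HAP1 WT or CDK7-C312S cells (1×106) were treated 24 h with 500nM or 2μM compound, alone or combined with a 250nM CDK12/13 inhibitor, with DMSO controls. RNA-seq was run in triplicate and genes were called differentially expressed at log2 fold change >1.5. Gene-set overlap between treatments was scored by Jaccard similarity index.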

[22] = test system: CDK7-C312S cells; format: cell-based, human; settings: 500nM, 24 hr
Procedure, shortened: as §5

[23] = test system: CDK13; settings: ATP 1mM, at the concentrations tested
[24] = test system: cyclin K- CDK12/13; settings: HAP1 cells, 6 hours
[25] = test system: CDK7; format: cell-based, Human; settings: at 10μM, Hela cells treated 6 hours, wild-type CDK7
Procedure, shortened: as §1

[26] = test system: CDK7-cyclin H; assay: Competitive bioTHZ1 pulldown in Jurkat cells; format: cell-based, human; settings: Jurkat cells versus HAP1 cells
[27] = test system: CDK2(T160); assay: Western blot of CDK2 T-loop phosphorylation in HAP1 cells; format: cell-based, human; settings: HAP1 WT, 24 hours, 125 nM to 2 μM YKL-5-124 or 2 μM YKL-5-167
Procedure, shortened: as §2

Chain of CDK7/Mat1/CycH (P50613 whole entry): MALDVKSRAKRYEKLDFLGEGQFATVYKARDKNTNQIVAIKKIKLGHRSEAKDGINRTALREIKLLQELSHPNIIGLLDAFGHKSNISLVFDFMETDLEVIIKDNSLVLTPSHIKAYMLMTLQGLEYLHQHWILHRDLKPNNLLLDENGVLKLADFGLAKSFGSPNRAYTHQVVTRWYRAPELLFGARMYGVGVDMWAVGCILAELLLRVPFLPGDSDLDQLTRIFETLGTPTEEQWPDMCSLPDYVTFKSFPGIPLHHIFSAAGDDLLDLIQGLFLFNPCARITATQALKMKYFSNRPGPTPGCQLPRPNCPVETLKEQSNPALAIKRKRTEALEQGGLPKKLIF
Chain of CDK7/Mat1/CycH (P51946 whole entry partner): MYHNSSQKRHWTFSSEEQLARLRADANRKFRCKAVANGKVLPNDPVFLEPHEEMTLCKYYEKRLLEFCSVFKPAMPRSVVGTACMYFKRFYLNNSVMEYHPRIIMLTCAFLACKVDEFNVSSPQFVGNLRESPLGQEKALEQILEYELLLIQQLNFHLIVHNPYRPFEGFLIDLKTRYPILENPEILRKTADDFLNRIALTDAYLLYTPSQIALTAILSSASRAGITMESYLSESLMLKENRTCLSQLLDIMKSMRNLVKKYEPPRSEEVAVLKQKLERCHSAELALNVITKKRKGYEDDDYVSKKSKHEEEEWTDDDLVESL
Chain of CDK7/Mat1/CycH (P51948 whole entry partner): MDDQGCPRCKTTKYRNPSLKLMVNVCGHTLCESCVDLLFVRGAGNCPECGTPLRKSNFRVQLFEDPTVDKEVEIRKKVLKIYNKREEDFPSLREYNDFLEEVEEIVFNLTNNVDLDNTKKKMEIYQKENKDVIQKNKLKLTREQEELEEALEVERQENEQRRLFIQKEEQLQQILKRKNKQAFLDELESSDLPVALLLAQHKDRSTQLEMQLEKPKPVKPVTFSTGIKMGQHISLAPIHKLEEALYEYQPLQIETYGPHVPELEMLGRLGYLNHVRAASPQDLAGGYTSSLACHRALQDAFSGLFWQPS
Chain of CDK7/CycH/Mat1 (P50613 whole entry): as the sequence (P50613 whole entry) above
Chain of CDK7/CycH/Mat1 (P51946 whole entry partner): as the sequence (P51946 whole entry partner) above
Chain of CDK7/CycH/Mat1 (P51948 whole entry partner): as the sequence (P51948 whole entry partner) above
Chain of CDK7 (Homo sapiens, UniProt P50613) (P50613 2-346): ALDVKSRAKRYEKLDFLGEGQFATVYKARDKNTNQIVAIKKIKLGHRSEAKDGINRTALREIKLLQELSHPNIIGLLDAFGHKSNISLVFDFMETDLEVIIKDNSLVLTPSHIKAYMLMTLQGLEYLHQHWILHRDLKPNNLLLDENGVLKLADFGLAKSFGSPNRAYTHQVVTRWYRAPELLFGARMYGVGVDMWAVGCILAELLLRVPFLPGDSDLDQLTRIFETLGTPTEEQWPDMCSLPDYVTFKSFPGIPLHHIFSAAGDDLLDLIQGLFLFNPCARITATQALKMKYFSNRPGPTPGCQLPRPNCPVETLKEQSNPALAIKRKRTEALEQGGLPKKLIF
Chain of CDK7 (Homo sapiens, UniProt P50613) (P51946 whole entry partner): as the sequence (P51946 whole entry partner) above
Chain of CDK7 (Homo sapiens, UniProt P50613) (P51948 whole entry partner): as the sequence (P51948 whole entry partner) above
Chain of CDK9/CycT1 (P50750 whole entry): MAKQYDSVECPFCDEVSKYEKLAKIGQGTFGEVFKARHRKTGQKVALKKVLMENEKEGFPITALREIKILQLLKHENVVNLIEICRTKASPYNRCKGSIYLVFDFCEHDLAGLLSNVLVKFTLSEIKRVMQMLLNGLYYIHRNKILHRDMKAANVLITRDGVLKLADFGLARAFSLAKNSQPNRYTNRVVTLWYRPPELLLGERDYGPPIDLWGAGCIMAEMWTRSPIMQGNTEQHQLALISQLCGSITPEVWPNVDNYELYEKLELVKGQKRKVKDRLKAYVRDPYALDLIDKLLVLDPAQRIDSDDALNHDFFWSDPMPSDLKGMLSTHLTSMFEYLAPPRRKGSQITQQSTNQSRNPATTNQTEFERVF
Chain of CDK9/CycT1 (O60563 whole entry partner): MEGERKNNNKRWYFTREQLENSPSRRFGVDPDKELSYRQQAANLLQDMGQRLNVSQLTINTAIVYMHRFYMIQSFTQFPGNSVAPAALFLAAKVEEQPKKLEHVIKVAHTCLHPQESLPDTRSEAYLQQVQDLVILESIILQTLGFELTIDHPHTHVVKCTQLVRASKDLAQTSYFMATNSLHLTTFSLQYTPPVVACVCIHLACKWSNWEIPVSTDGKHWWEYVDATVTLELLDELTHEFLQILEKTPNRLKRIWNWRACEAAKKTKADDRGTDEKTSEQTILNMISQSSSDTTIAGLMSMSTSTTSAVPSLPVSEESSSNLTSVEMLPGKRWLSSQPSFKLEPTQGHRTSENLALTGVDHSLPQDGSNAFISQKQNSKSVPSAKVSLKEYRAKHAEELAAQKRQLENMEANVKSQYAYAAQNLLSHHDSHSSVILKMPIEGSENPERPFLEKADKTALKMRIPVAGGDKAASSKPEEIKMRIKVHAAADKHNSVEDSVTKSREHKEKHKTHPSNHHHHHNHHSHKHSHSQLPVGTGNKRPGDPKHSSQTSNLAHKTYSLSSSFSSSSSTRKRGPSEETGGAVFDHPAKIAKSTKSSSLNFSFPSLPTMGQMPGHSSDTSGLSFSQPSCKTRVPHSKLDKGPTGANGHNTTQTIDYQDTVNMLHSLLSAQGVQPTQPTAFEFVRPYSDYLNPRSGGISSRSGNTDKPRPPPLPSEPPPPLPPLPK

In the case of `CN(C)C/C=C/C(=O)Nc1ccc(C(=O)N2CCC[C@@H](Nc3ncc(Cl)c(-c4c[nH]c5ccccc45)n3)C2)cc1` [THZ531], the “times more potent on CDK12/13 than CDK7” value [1] is given as “approximately 20 times”.
For `C=CC(=O)Nc1ccc(C(=O)Nc2n[nH]c3c2CN(C(=O)N[C@H](CN(C)C)c2ccccc2)C3(C)C)cc1` [YKL-5-124, (S)-3-(4-acrylamidobenzamido)-N-(2-(dimethylammo)-1-phenylethyl)-6,6-dimethyl-4,6-dihydropyrrolo[3,4-c]pyrazole-5(1H)-carboxamide], the “selectivity for CDK7 than CDK9 and CDK2” value [2] was 100 fold, the pIC50 ([2]; read-out: IC50 CDK7/Mat1/CycH, fixed time point, Km ATP) was 8.01 and the pIC50 [3] was 5.89. The pIC50 [4] was 5.52, the pKi ([5]; 1 mM ATP, 2-step inactivation model) was 8.72 and the “covalently modifies CDK7 times faster than THZ1” value ([5]; ratio of kinact values) was “approximately 11 times”. The “efficiency of covalent labeling of CDK7” value [6] was “approximately 99%”, the “inhibitory activity in the in vitro kinase assay with C312S mutant” value [7] was “abolished the inhibitory activity” and the pIC50 [8] was 7.27. For the same molecule, the “inhibition of CDK12” value [9] was “no inhibition”, the “reduction of CDK7-cyclin H binding to bioTHZ1” value ([10]; 100 nM, 30 min) was greater than 50% and the “concentration that blocked pulldown of CDK7-cyclin H” value ([10]; HAP1 cells, 6 hours) was “about 30 nM”. For the same molecule, the “lowest concentration with engagement of CDK7 three hours after washout” value ([10]; washout after 3-hour treatment) was 125 nM, the “CDK7 bound (block of desthiobiotin-ATP probe)” value [11] was “more than 65%” and the “time to inhibition of T-loop phosphorylation” value ([12]; HAP1, 2μM) was no more than 12 h. For the same molecule, the “effect on CDK1 T-loop phosphorylation” value [12] was “inhibited CDK1 T-loop phosphorylation”, the “concentration for reduced CDK1/2 activation” value ([12]; HAP1 and Jurkat cells) was “exceeding 1 μM” and the “PARP cleavage / apoptosis” value [13] was “apoptosis was not induced”. For the same molecule, the “effect on cell cycle distribution” value [14] was “dose-dependent increase in G1 and G2/M phase cells and a corresponding loss of S phase cells”, the “effect on cell cycle distribution in CDK7-C312S cells” value [15] was “cell cycle distribution was not affected” and the “concentration at which strong anti-proliferative effects begin” value ([16]; HAP1 and Jurkat cells) was 100 nM. For the same molecule, the GRmax [16] was “zero”, the “GR50 fold higher in CDK7-C312S than in wild-type cells” value ([17]; HAP1, 72 hours) was “at least 150 fold” and the “GRmax in CDK7-C312S cells” value [17] was “too high to be estimated accurately”. For the same molecule, the “cell death by LIVE/DEAD dye” value [18] was “substantially reduced in CDK7-C312S cells”, the “maximal inhibition of proliferation (residual, of the original cell count)” value [19] was no more than 20% and the “effect on phosphorylation of S5 and other Pol II CTD serine residues” value [20] was “no effect”. For the same molecule, the “number of differentially expressed genes” value [21] was 1452 genes, the “number of differentially expressed genes” value [22] was 583 genes and the “inhibition of CDK13” value [23] was “no inhibition”. The “effect on pulldown of cyclin K- CDK12/13” value [24] was “no effect”.
For `CCC(=O)Nc1ccc(C(=O)Nc2n[nH]c3c2CN(C(=O)N[C@H](CN(C)C)c2ccccc2)C3(C)C)cc1` [YKL-5-167, (S)-N-(2-(dimethylamino)-1-phenylethyl)-6,6-dimethyl-3-(4-propionamidobenzamido)-4,6-dihydropyrrolo[3,4-c]pyrazole-5(1H)-carboxamide], the “inhibition of phosphorylation of RNA polymerase II substrate” value [25] was “little or no inhibition”, the “time required for equivalent engagement of CDK7 (>50%)” value ([10]; HAP1 cells) was 6 h and the “fold less effective as a competitor for CDK7-cyclin H” value ([10]; relative to YKL-5-124) was 100 fold. The “activity as competitor following washout” value ([10]; washout after 3-hour treatment) was “inactive following washout”, the “fold higher concentrations required to function as a competitor” value [26] was 10 fold and the “CDK7 engagement in KiNativ” value [11] was “only weakly engaged”. The “effect on CDK1 T-loop phosphorylation” value [12] was “no detectable effect”, the “effect on CDK2 T-loop phosphorylation” value [27] was “no detectable effect” and the “effect on cell cycle distribution” value [14] was “no effect on cell cycle distribution”.
For `CN(C)C/C=C/C(=O)Nc1ccc(C(=O)Nc2cccc(Nc3ncc(Cl)c(-c4c[nH]c5ccccc45)n3)c2)cc1` [THZ1, reference compound], the “time required for equivalent engagement of CDK7 (>50%)” value ([10]; HAP1 cells) was “twice as long”, the GRmax [16] was “negative” and the “GRmax in CDK7-C312S cells” value [17] was “unchanged”. The “cell death by LIVE/DEAD dye” value [18] was “induced substantially more cell death than YKL-5-124”, the “maximal inhibition of proliferation” value [19] was “inhibit proliferation to zero” and the “effect on pulldown of cyclin K- CDK12/13” value [24] was “bound to both CDK7 and CDK12/13”.
